Data: ChEMBL document CHEMBL3593176, “Design and biological evaluation of novel 4-(2-fluorophenoxy)quinoline derivatives bearing an imidazolone moiety as c-Met kinase inhibitors” (Bioorg Med Chem, 2015)

Columns and labels:
A549 = test: cells; conditions: Homo sapiens, A549, 72 h
HT-29 = test: cells; conditions: Homo sapiens, HT-29, 72 h
cells [1] = conditions: Homo sapiens, MKN-45, 72 h
cells [2] = conditions: Homo sapiens, NCI-H460, 72 h
[3] = molecular target: Vascular endothelial growth factor receptor 2 (Homo sapiens, UniProt P35968); test: Inhibition of VEGFR-2 (unknown origin) using poly (Glu, Tyr) 4:1 as substrate after 30 mins by HTRF assay
[4] = molecular target: Macrophage-stimulating protein receptor (Homo sapiens, UniProt Q04912); test: Inhibition of Ron (unknown origin) using poly (Glu, Tyr) 4:1 as substrate after 30 mins by HTRF assay
Outline: (§1)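 Purified tyrosine kinase with poly(Glu,Tyr) 4:1 substrate (20 µg/mL) and ATP (10 mM solution) in 50 mM HEPES pH 7.0 buffer containing DTT, MgCl₂, MnCl₂, 0.1% NaN₃; compounds at various concentrations in 1% DMSO. Inhibition normalised to enzyme-free and uninhibited controls; IC50 from inhibition curves.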

[5] = molecular target: Mast/stem cell growth factor receptor Kit (Homo sapiens, UniProt P10721); test: Inhibition of c-Kit (unknown origin) using poly (Glu, Tyr) 4:1 as substrate after 30 mins by HTRF assay
Outline: as §1

[6] = molecular target: Hepatocyte growth factor receptor (Homo sapiens, UniProt P08581); test: Inhibition of c-Met (unknown origin) using poly (Glu, Tyr) 4:1 as substrate after 30 mins by HTRF assay
MKN-45 = test: Potency index, ratio of foretinib IC50 to compound IC50 for human MKN45 cells; type: functional
[7] = molecular target: T1, Receptor-type tyrosine-protein kinase FLT3 (Homo sapiens, UniProt P36888); test: Inhibition of FLT-3 (unknown origin) using poly (Glu, Tyr) 4:1 as substrate after 30 mins by HTRF assay
T1 sequence (P36888 whole entry): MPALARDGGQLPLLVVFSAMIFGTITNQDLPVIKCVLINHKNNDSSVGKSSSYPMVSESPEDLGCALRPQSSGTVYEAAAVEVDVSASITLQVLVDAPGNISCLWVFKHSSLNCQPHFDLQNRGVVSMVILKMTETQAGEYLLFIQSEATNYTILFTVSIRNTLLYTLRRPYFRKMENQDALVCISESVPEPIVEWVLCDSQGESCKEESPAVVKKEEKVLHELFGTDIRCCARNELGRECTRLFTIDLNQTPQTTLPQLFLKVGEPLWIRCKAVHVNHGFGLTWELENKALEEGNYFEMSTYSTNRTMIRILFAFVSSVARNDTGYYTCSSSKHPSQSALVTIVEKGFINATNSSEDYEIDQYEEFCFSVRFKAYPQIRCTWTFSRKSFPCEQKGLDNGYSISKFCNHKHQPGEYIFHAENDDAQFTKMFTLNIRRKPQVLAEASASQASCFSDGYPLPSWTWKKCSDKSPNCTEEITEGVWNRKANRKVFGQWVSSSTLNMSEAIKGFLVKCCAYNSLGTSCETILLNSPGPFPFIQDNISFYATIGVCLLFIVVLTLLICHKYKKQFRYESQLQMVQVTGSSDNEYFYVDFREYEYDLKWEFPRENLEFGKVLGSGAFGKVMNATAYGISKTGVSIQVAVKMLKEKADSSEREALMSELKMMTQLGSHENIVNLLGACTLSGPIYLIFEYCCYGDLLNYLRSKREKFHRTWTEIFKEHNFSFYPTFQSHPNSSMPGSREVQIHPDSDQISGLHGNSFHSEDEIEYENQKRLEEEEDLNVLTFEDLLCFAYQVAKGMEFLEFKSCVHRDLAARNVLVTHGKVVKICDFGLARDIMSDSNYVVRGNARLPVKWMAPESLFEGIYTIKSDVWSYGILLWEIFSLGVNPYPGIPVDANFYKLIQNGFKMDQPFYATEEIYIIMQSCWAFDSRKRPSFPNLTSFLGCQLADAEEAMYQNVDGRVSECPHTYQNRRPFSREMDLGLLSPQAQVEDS

[8] = Potency index, ratio of foretinib IC50 to compound IC50 for human H460 cells; type: functional
[9] = molecular target: Epidermal growth factor receptor (Homo sapiens, UniProt P00533); test: Inhibition of EGFR (unknown origin) using poly (Glu, Tyr) 4:1 as substrate after 30 mins by HTRF assay
Outline: as §1

Epidermal growth factor receptor, sequence (P00533 whole entry): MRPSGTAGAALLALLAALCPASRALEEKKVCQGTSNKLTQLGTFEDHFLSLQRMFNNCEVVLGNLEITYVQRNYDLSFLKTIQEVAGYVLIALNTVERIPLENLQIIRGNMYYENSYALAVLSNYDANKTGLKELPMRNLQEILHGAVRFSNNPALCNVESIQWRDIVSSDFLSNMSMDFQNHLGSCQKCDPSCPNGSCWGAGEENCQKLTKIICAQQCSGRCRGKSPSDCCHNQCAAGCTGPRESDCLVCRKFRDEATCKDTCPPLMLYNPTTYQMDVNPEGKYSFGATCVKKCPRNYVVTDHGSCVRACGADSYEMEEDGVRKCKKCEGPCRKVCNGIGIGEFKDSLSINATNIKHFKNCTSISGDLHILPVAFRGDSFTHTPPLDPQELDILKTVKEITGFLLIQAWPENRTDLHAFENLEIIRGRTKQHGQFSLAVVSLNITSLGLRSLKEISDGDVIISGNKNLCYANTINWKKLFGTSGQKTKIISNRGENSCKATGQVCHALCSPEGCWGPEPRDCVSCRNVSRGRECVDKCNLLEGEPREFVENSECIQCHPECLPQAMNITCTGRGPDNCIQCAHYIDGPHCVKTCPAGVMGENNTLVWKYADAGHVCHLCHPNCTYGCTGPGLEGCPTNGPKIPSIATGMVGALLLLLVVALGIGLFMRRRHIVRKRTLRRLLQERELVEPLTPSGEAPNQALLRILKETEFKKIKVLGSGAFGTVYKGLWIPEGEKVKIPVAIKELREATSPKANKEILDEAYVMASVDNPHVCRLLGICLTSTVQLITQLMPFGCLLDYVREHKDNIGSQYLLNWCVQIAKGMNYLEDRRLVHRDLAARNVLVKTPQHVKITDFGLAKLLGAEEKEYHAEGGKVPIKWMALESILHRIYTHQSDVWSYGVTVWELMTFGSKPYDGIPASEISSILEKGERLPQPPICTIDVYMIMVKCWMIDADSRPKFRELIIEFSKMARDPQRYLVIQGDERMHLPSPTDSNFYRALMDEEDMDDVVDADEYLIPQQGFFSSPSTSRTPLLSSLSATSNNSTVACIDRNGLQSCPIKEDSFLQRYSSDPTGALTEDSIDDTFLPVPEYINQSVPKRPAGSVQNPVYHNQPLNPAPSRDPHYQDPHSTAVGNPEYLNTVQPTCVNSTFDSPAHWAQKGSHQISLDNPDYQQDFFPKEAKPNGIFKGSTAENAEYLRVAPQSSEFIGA
Vascular endothelial growth factor receptor 2, sequence (P35968 whole entry): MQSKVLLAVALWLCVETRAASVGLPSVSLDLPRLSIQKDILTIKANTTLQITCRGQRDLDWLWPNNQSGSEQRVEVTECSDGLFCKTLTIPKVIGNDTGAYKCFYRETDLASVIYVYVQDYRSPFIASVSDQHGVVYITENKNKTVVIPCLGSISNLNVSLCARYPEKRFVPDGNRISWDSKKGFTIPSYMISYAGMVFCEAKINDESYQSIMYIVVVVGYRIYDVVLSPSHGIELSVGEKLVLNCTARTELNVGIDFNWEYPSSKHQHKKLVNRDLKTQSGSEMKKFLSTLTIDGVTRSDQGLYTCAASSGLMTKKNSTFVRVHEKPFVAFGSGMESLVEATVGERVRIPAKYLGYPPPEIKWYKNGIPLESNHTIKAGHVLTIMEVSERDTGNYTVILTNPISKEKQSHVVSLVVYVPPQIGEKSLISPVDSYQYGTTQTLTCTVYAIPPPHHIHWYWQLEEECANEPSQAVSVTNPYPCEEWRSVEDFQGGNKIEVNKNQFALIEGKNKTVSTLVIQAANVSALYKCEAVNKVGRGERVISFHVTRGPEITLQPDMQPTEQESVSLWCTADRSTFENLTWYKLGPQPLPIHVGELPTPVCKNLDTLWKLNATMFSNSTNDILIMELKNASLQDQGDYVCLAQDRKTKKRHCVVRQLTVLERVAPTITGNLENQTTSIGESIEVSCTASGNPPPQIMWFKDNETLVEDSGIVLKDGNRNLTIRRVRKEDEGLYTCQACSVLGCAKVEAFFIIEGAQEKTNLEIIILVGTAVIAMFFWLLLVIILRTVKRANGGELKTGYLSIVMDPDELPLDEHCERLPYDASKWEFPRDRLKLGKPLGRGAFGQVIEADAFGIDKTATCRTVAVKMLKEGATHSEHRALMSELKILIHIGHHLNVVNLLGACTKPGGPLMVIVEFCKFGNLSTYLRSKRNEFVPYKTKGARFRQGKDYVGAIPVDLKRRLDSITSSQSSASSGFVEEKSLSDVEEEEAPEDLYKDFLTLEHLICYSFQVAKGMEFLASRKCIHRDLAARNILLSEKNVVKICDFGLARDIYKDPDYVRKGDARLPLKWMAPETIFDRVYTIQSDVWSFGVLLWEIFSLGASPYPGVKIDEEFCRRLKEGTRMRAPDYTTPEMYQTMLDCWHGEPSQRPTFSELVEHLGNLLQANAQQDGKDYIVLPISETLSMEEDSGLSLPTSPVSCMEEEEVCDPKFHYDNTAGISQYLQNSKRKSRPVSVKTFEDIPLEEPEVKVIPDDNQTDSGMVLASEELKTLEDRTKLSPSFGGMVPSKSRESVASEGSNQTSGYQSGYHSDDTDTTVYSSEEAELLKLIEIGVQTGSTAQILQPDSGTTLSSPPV
Mast/stem cell growth factor receptor Kit, sequence (P10721 whole entry): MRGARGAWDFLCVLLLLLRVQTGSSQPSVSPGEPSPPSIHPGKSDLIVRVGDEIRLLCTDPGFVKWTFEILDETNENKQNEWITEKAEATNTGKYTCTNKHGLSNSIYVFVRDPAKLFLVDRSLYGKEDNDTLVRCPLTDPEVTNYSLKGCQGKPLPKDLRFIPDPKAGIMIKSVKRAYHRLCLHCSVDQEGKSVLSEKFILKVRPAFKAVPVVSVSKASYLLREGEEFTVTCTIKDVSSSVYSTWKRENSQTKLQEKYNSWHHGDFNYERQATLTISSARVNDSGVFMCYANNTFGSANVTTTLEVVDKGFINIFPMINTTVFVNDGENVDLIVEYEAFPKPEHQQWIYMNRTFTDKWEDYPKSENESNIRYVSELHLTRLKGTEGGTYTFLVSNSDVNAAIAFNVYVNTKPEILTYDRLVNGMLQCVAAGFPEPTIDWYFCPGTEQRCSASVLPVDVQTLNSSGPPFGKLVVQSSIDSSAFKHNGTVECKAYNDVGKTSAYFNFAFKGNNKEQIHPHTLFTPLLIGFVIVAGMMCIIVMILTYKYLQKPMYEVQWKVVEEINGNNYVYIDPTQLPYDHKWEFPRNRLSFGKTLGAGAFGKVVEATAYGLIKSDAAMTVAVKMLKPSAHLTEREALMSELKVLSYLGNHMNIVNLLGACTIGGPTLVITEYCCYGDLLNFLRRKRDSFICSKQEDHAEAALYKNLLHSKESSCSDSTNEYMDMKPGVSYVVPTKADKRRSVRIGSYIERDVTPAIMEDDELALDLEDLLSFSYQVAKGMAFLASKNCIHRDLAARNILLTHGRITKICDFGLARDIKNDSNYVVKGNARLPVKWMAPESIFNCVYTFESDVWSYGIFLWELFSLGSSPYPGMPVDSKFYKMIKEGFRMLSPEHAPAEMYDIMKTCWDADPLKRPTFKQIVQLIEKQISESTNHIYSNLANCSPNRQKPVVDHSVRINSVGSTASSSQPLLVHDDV
Hepatocyte growth factor receptor, sequence (P08581 whole entry): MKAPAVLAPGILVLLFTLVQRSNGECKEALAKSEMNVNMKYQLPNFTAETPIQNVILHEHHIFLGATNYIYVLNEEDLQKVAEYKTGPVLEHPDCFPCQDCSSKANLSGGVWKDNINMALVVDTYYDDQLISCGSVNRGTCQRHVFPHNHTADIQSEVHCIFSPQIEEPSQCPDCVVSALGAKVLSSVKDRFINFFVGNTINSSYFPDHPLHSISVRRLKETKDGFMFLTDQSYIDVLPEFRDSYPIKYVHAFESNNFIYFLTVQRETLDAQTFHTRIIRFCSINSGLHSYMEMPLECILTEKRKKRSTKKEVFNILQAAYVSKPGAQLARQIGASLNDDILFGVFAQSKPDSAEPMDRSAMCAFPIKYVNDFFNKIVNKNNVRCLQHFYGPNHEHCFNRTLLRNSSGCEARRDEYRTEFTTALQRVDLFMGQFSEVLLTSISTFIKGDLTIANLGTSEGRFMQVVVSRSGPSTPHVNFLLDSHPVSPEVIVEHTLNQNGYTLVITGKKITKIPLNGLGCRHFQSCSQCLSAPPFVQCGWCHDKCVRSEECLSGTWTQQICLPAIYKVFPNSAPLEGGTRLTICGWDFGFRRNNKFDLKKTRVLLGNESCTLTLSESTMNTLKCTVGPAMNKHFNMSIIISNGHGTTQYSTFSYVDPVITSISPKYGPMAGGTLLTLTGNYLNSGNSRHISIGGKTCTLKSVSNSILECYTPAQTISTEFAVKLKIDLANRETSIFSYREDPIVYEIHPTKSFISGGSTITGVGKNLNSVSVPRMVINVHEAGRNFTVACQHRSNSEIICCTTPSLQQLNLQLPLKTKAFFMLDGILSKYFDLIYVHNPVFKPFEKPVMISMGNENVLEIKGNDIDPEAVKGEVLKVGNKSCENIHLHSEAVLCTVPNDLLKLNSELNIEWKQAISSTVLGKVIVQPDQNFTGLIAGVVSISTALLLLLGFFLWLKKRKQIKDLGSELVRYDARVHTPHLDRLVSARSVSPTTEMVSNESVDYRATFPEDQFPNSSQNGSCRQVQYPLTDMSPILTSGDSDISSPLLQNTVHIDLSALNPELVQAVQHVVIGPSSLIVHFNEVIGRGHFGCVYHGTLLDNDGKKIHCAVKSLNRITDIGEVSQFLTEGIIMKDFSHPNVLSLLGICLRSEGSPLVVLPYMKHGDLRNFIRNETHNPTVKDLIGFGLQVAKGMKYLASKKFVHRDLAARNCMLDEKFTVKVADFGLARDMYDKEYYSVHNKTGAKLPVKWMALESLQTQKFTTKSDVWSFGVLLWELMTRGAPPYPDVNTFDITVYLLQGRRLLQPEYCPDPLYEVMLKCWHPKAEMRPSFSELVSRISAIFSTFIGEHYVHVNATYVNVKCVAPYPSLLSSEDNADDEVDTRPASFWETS

Structure (SMILES) | IC50 (A549) [nM] | IC50 (HT-29) [nM] | IC50 (cells [1]) [nM] | IC50 (cells [2]) [nM] | IC50 [3] [nM] | IC50 [4] [nM] | IC50 [5] [nM] | IC50 [6] [nM] | Ratio IC50 (MKN-45) | IC50 [7] [nM] | Ratio IC50 [8] | IC50 [9] [nM]
COc1cc2c(Oc3ccc(NC(=O)c4c(C)n(-c5ccc(C(F)(F)F)cc5)c(=O)n4C)cc3F)ccnc2cc1OCCCN1CCN(C)CC1 | 500 | 260 | 98 | 360 | – | – | – | – | – | – | – | –
COc1cc2c(Oc3ccc(NC(=O)c4c(C)n(-c5ccccc5)c(=O)n4C)cc3F)ccnc2cc1OCCCN1CCOCC1 | 980 | 740 | 320 | 790 | – | – | – | – | – | – | – | –
COc1cc2c(Oc3ccc(NC(=O)c4c(C)n(-c5ccccc5)c(=O)n4C)cc3F)ccnc2cc1OCCCN1CCCC1 | 1460 | 940 | 510 | 1030 | – | – | – | – | – | – | – | –
COc1cc2c(Oc3ccc(NC(=O)c4c(C)n(-c5ccccc5)c(=O)n4C)cc3F)ccnc2cc1OCCCN1CCCCC1 | 790 | 560 | 240 | 650 | – | – | – | – | – | – | – | –
COc1cc2c(Oc3ccc(NC(=O)c4c(C)n(-c5ccccc5)c(=O)n4C)cc3F)ccnc2cc1OCCCN1CCC(C)CC1 | 660 | 360 | 210 | 590 | – | – | – | – | – | – | – | –
COc1cc2c(Oc3ccc(NC(=O)c4c(C)n(-c5ccccc5)c(=O)n4C)cc3F)ccnc2cc1OCCCN1CCN(C)CC1 | 600 | 300 | 190 | 420 | – | – | – | – | – | – | – | –
COc1cc2c(Oc3ccc(NC(=O)c4c(C)n(-c5ccc(C)cc5)c(=O)n4C)cc3F)ccnc2cc1OCCCN1CCC(C)CC1 | 1120 | 790 | 430 | 940 | – | – | – | – | – | – | – | –
COc1cc2c(Oc3ccc(NC(=O)c4c(C)n(-c5ccc(C)cc5)c(=O)n4C)cc3F)ccnc2cc1OCCCN1CCN(C)CC1 | 830 | 490 | 360 | 510 | – | – | – | – | – | – | – | –
COc1ccc(-n2c(C)c(C(=O)Nc3ccc(Oc4ccnc5cc(OCCCN6CCC(C)CC6)c(OC)cc45)c(F)c3)n(C)c2=O)cc1 | 1040 | 790 | 490 | 940 | – | – | – | – | – | – | – | –
COc1ccc(-n2c(C)c(C(=O)Nc3ccc(Oc4ccnc5cc(OCCCN6CCN(C)CC6)c(OC)cc45)c(F)c3)n(C)c2=O)cc1 | 960 | 560 | 440 | 690 | – | – | – | – | – | – | – | –
COc1cc2c(Oc3ccc(NC(=O)c4c(C)n(-c5ccc(F)cc5)c(=O)n4C)cc3F)ccnc2cc1OCCCN1CCC(C)CC1 | 520 | 240 | 84 | 250 | – | – | – | – | – | – | – | –
COc1cc2c(Oc3ccc(NC(=O)c4c(C)n(-c5ccc(F)cc5)c(=O)n4C)cc3F)ccnc2cc1OCCCN1CCN(C)CC1 | 430 | 190 | 67 | 260 | – | – | – | – | – | – | – | –
COc1cc2c(Oc3ccc(NC(=O)c4c(C)n(-c5ccc(Cl)cc5)c(=O)n4C)cc3F)ccnc2cc1OCCCN1CCC(C)CC1 | 420 | 170 | 62 | 200 | – | – | – | – | – | – | – | –
COc1cc2c(Oc3ccc(NC(=O)c4c(C)n(-c5ccc(Cl)cc5)c(=O)n4C)cc3F)ccnc2cc1OCCCN1CCN(C)CC1 | 360 | 140 | 58 | 170 | – | – | – | – | – | – | – | –
COc1cc2c(Oc3ccc(NC(=O)c4c(C)n(-c5ccc(Br)cc5)c(=O)n4C)cc3F)ccnc2cc1OCCCN1CCC(C)CC1 | 680 | 280 | 160 | 550 | – | – | – | – | – | – | – | –
COc1cc2c(Oc3ccc(NC(=O)c4c(C)n(-c5ccc(Br)cc5)c(=O)n4C)cc3F)ccnc2cc1OCCCN1CCN(C)CC1 | 480 | 290 | 120 | 360 | – | – | – | – | – | – | – | –

Structure (SMILES) | IC50 (A549) [nM] | IC50 (HT-29) [nM] | IC50 (cells [1]) [nM] | IC50 (cells [2]) [nM] | IC50 [3] [nM] | IC50 [4] [nM] | IC50 [5] [nM] | IC50 [6] [nM] | Ratio IC50 (MKN-45) | IC50 [7] [nM] | Ratio IC50 [8] | IC50 [9] [nM]
COc1cc2c(Oc3ccc(NC(=O)c4c(C)n(-c5ccc(F)c(F)c5)c(=O)n4C)cc3F)ccnc2cc1OCCCN1CCOCC1 | 620 | 390 | 170 | 540 | – | – | – | – | – | – | – | –
COc1cc2c(Oc3ccc(NC(=O)c4c(C)n(-c5ccc(F)c(F)c5)c(=O)n4C)cc3F)ccnc2cc1OCCCN1CCC(C)CC1 | 530 | 230 | 95 | 230 | – | – | – | – | – | – | – | –
COc1cc2c(Oc3ccc(NC(=O)c4c(C)n(-c5ccc(F)c(F)c5)c(=O)n4C)cc3F)ccnc2cc1OCCCN1CCN(C)CC1 | 400 | 180 | 86 | 240 | – | – | – | – | – | – | – | –
COc1cc2c(Oc3ccc(NC(=O)c4c(C)n(-c5ccc(F)c(Cl)c5)c(=O)n4C)cc3F)ccnc2cc1OCCCN1CCC(C)CC1 | 430 | 200 | 89 | 250 | – | – | – | – | – | – | – | –
COc1cc2c(Oc3ccc(NC(=O)c4c(C)n(-c5ccc(F)c(Cl)c5)c(=O)n4C)cc3F)ccnc2cc1OCCCN1CCN(C)CC1 | 380 | 140 | 73 | 210 | – | – | – | – | – | – | – | –
COc1cc2c(Oc3ccc(NC(=O)c4c(C)n(-c5ccc(OC(F)(F)F)cc5)c(=O)n4C)cc3F)ccnc2cc1OCCCN1CCC(C)CC1 | 620 | 400 | 140 | 590 | – | – | – | – | – | – | – | –
COc1cc2c(Oc3ccc(NC(=O)c4c(C)n(-c5ccc(OC(F)(F)F)cc5)c(=O)n4C)cc3F)ccnc2cc1OCCCN1CCN(C)CC1 | 440 | 270 | 120 | 340 | – | – | – | – | – | – | – | –
COc1cc2c(Oc3ccc(NC(=O)c4c(C)n(-c5ccc(C(F)(F)F)cc5)c(=O)n4C)cc3F)ccnc2cc1OCCCN1CCC(C)CC1 | 540 | 360 | 130 | 410 | – | – | – | – | – | – | – | –
COc1cc2c(Oc3ccc(NC(=O)c4c(C)n(-c5cccc(C(F)(F)F)c5)c(=O)n4C)cc3F)ccnc2cc1OCCCN1CCC(C)CC1 | 880 | 520 | 320 | 580 | – | – | – | – | – | – | – | –
COc1cc2c(Oc3ccc(NC(=O)c4c(C)n(-c5cccc(C(F)(F)F)c5)c(=O)n4C)cc3F)ccnc2cc1OCCCN1CCN(C)CC1 | 770 | 430 | 200 | 570 | – | – | – | – | – | – | – | –
COc1cc2c(Oc3ccc(NC(=O)c4c(C)n(-c5ccccc5C(F)(F)F)c(=O)n4C)cc3F)ccnc2cc1OCCCN1CCC(C)CC1 | 450 | 140 | 81 | 220 | – | – | – | – | – | – | – | –
COc1cc2c(Oc3ccc(NC(=O)c4c(C)n(-c5ccccc5C(F)(F)F)c(=O)n4C)cc3F)ccnc2cc1OCCCN1CCN(C)CC1 | 370 | 130 | 69 | 190 | – | – | – | – | – | – | – | –
COc1cc2c(Oc3ccc(NC(=O)c4c(C)n(-c5ccccc5Cl)c(=O)n4C)cc3F)ccnc2cc1OCCCN1CCC(C)CC1 | 320 | 150 | 43 | 180 | – | – | – | – | – | – | – | –
COc1cc2c(Oc3ccc(NC(=O)c4c(C)n(-c5ccccc5Cl)c(=O)n4C)cc3F)ccnc2cc1OCCCN1CCN(C)CC1 | 310 | 120 | 37 | 130 | – | – | – | – | – | – | – | –
COc1cc2c(Oc3ccc(NC(=O)c4[nH]c(=O)n(-c5ccccc5Cl)c4C)cc3F)ccnc2cc1OCCCN1CCN(C)CC1 | 250 | 86 | 14 | 100 | 92.6 | 270 | 38.2 | 1.42 | 8.6 | 134 | 2.1 | > 100000
